Results as given in ChEMBL document CHEMBL5576111, “N-Sulfonylphenoxazines as neuronal calcium ion channel blockers” (RSC Med Chem, 2024).

Columns and labels:
[1] = molecular target: Voltage-dependent N-type calcium channel subunit alpha-1B (Homo sapiens, UniProt Q00975); experiment: Inhibition of Cav2.2 in human SH-SY5Y cells assessed as inhibition of calcium influx preincubated 300 secs followed by addition of KCL/CaCl2 and measured for 300 secs in presence of Cav1 blocker nifedipine by calcium 6 dye based calcium influx assay; type: cell-based
Sequence of Voltage-dependent N-type calcium channel subunit alpha-1B (Q00975 whole entry): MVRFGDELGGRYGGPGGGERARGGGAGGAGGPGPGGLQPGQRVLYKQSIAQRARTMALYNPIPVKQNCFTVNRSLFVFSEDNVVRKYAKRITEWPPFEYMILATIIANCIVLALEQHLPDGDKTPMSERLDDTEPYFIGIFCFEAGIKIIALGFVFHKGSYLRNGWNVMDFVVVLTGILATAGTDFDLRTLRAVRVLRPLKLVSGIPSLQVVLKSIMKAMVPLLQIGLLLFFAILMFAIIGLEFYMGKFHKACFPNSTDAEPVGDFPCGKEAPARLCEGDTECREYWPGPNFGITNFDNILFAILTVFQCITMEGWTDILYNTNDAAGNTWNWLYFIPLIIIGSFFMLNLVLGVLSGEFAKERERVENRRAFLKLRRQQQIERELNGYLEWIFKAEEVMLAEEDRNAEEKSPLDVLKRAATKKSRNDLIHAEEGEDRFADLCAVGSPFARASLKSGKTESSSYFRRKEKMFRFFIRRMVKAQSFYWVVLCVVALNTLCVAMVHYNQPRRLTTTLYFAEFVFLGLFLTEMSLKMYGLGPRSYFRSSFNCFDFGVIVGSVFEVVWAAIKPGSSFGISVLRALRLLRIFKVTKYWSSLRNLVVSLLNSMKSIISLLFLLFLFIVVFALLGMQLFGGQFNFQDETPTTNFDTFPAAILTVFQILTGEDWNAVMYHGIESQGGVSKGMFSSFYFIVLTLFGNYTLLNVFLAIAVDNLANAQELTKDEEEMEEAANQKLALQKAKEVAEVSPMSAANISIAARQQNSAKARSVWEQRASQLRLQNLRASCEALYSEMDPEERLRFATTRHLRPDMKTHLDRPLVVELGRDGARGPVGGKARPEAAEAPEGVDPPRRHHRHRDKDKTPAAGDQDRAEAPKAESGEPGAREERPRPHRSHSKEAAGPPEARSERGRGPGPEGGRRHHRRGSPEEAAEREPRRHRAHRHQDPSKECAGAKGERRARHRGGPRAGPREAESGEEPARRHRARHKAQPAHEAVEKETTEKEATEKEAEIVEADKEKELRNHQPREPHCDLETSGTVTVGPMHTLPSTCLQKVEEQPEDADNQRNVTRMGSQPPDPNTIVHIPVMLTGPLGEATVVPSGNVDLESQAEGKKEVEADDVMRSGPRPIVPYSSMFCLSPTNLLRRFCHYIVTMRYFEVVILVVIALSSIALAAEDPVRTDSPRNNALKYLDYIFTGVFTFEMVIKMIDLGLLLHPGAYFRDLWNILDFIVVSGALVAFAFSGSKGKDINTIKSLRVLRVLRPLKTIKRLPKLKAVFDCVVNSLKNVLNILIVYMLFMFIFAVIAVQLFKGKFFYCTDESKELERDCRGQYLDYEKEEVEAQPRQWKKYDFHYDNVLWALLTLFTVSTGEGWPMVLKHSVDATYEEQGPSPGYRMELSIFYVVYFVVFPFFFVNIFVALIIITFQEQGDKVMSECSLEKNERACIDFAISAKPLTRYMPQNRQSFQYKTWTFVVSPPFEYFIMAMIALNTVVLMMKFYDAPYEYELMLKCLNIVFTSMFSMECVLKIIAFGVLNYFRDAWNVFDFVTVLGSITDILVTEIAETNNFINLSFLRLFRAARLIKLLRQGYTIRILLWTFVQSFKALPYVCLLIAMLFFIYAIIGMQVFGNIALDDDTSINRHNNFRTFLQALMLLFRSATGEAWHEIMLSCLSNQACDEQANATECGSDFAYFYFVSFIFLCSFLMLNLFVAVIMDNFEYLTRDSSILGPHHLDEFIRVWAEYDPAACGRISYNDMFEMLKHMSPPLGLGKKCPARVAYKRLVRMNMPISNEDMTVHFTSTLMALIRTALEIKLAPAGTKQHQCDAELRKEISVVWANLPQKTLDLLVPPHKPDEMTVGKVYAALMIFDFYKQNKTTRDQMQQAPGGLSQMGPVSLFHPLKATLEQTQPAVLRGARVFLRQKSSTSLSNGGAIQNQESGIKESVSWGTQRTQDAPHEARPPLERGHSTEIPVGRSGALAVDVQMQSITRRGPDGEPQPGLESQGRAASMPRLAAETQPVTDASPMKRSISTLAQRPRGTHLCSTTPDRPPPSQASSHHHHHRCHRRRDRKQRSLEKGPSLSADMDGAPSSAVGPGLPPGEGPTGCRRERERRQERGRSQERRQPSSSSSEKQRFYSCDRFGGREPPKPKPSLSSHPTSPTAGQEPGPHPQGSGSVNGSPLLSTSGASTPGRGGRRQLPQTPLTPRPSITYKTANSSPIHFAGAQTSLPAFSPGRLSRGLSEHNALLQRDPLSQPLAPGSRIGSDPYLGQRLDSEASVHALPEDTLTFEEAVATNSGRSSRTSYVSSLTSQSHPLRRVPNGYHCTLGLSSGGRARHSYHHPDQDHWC
Summary of the method: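 Native Cav2.2 in SH-SY5Y neuroblastoma cells seeded at 40000/well and grown 48 h at 37 °C, 5% CO2. Calcium 6 dye loading 30 min at 37 °C in HEPES buffer pH 7.4 with 0.1% BSA and 10 µM nifedipine. Compound added for 300 s, then 90 mM KCl/5 mM CaCl2, read 300 s (ex 470-495, em 515-575 nm). Top concentration 100 µM, 3-fold dilutions, 1% DMSO; cilnidipine control; n = 3.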

[2] = Stability in Sprague-Dawley rat plasma assessed as parent compound remaining at 150 uM measured after 24 hrs at 37 degreeC by HPLC analysis; type: ADME, cell-free; conditions: read-out: Stability
[3] = Metabolic stability in rat liver microsomes assessed intrinsic clearance per mg protein at 1 uM measured up to 60 mins in presence of NADPH by LC/HRMS analysis; type: ADME, Microsome; conditions: 1 h

| IC50 [1] | SMILES | remaining at 24 h, 150 µM [2] | CLint [3] |
| --- | --- | --- | --- |
| 20.8 µM | O=S(=O)(c1ccc(NCCCN2CCOCC2)cc1)N1c2ccccc2Oc2ccccc21 |  |  |
| 13.7 µM | O=S(=O)(c1ccc(NCCCn2ccnc2)cc1)N1c2ccccc2Oc2ccccc21 |  |  |
| 172 µM | COCCCOc1ccc(S(=O)(=O)N2c3ccccc3Oc3ccccc32)cc1 |  |  |
| 18.7 µM | CN(C)CCCN(C)c1ccc(S(=O)(=O)N2c3ccccc3Oc3ccccc32)cc1 |  |  |
| 10.9 µM | CNCCCNc1ccc(S(=O)(=O)N2c3ccccc3Oc3ccccc32)cc1 |  |  |
| 4.4 µM | O=S(=O)(c1ccc(NCCCN2CCCC2)cc1)N1c2ccccc2Oc2ccccc21 |  |  |
| 9.1 µM | CN(C)CCCNc1ccc(S(=O)(=O)N2c3ccccc3Oc3ccccc32)cc1 |  |  |
| 19.9 µM | O=S(=O)(c1ccc(NC2CCNCC2)cc1)N1c2ccccc2Oc2ccccc21 |  |  |
| 15.2 µM | O=S(=O)(c1ccc(NCCCN2CCCCC2)cc1)N1c2ccccc2Oc2ccccc21 |  |  |

| SMILES | IC50 [1] | remaining at 24 h, 150 µM [2] | CLint [3] |
| --- | --- | --- | --- |
| O=C(O)C(F)(F)F.O=S(=O)(c1ccc(OCCCN2CCOCC2)cc1)N1c2ccccc2Oc2ccccc21 | 29 µM | > 90% | 239 µL/min/mg |
| CN(C)CCCOc1ccc(S(=O)(=O)N2c3ccccc3Oc3ccccc32)cc1.O=C(O)C(F)(F)F | 4.3 µM | > 90% | 105 µL/min/mg |
| O=C(O)C(F)(F)F.O=S(=O)(c1ccc(OCCCN2CCCC2)cc1)N1c2ccccc2Oc2ccccc21 | 8 µM | > 90% | 83 µL/min/mg |
| CNCCCOc1ccc(S(=O)(=O)N2c3ccccc3Oc3ccccc32)cc1.O=C(O)C(F)(F)F | 4.6 µM | 73% | 34 µL/min/mg |
| O=C(O)C(F)(F)F.O=S(=O)(c1ccc(OCCCn2ccnc2)cc1)N1c2ccccc2Oc2ccccc21 | 48.7 µM | > 90% | 132 µL/min/mg |
| O=C(O)C(F)(F)F.O=S(=O)(c1ccc(OCCCN2CCCCC2)cc1)N1c2ccccc2Oc2ccccc21 | 7.6 µM | > 90% | 97 µL/min/mg |
